Source: ChEMBL document CHEMBL5705905, “Pharmacological targeting of kinases MST1 and MST2 augments tissue repair and regeneration” (Sci Transl Med, 2016)

What was measured:
[1] = target: Serine/threonine-protein kinase RIO3 (Homo sapiens) (UniProt O14730); experiment: Inhibition of RIOK3 (unknown origin) assessed as remaining activity at 1 uM by Kinome scan method relative to control
[2] = target: 5'-AMP-activated protein kinase catalytic subunit alpha-2 (Homo sapiens) (UniProt P54646); experiment: Inhibition of AMPK-alpha2 (unknown origin) assessed as remaining activity at 1 uM by Kinome scan method relative to control
In short: (§1)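 Active-site-dependent competition-binding (KINOMEscan) panel of 468 kinases, test compound at 1 μM (from a 10 mM DMSO stock). Read-out is ctrl% = (test signal − positive control signal)/(negative control signal − positive control signal) × 100. DMSO is the negative control (100%) and a control compound is the positive control (0%). Lower ctrl% means tighter binding.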

[3] = target: Mitogen-activated protein kinase kinase kinase 20 (Homo sapiens) (UniProt Q9NYL2); experiment: Inhibition of ZAK (unknown origin) assessed as remaining activity at 1 uM by Kinome scan method relative to control
[4] = target: 1-phosphatidylinositol 3-phosphate 5-kinase (Homo sapiens) (UniProt Q9Y2I7); experiment: Inhibition of PIKFYVE (unknown origin) assessed as remaining activity at 1 uM by Kinome scan method relative to control
[5] = target: Serine/threonine-protein kinase PknB (Mycobacterium tuberculosis) (UniProt P9WI81); experiment: Inhibition of Mycobacterium tuberculosis PknB assessed as remaining activity at 1 uM by Kinome scan method relative to control
In short: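 KINOMEscan active-site competition binding assay at 1 μM against 468 kinases. Ctrl% = (test − positive control)/(negative control DMSO − positive control) × 100; lower values mean tighter binding.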

[6] = target: Serine/threonine-protein kinase TAO1 (Homo sapiens, UniProt Q7L7X3); experiment: Binding affinity to TAOK1 (unknown origin) assessed as dissociation constant
[7] = tested on: Serine/threonine-protein kinase B-raf (Homo sapiens), P15056 [V600E]; experiment: Inhibition of BRAF V600E mutant (unknown origin) assessed as remaining activity at 1 uM by Kinome scan method relative to control; in short: as §1
[8] = target: SRSF protein kinase 2 (Homo sapiens) (UniProt P78362); experiment: Inhibition of SRPK2 (unknown origin) assessed as remaining activity at 1 uM by Kinome scan method relative to control
[9] = target: ALK tyrosine kinase receptor (Homo sapiens) (UniProt Q9UM73); experiment: Inhibition of ALK (unknown origin) assessed as remaining activity at 1 uM by Kinome scan method relative to control; in short: as §1
[10] = target: Non-receptor tyrosine-protein kinase TYK2 (Homo sapiens, UniProt P29597); experiment: Inhibition of TYK2 JH1 domain (unknown origin) assessed as remaining activity at 1 uM by Kinome scan method relative to control
[11] = tested on: Tyrosine-protein kinase ABL1 (Homo sapiens), P00519 [H396P]; experiment: Inhibition of ABL1 H396P mutant (unknown origin) assessed as remaining activity at 1 uM by Kinome scan method relative to control; in short: as §1
[12] = target: G protein-coupled receptor kinase 3 (Homo sapiens) (UniProt P35626); experiment: Inhibition of GRK3 (unknown origin) assessed as remaining activity at 1 uM by Kinome scan method relative to control
[13] = target: Serine/threonine-protein kinase TAO2 (Homo sapiens) (UniProt Q9UL54); experiment: Inhibition of TAOK2 (unknown origin) assessed as remaining activity at 1 uM by Kinome scan method relative to control
[14] = target: Serine/threonine-protein kinase Sgk3 (Homo sapiens) (UniProt Q96BR1); experiment: Inhibition of SGK3 (unknown origin) assessed as remaining activity at 1 uM by Kinome scan method relative to control
[15] = target: Homeodomain-interacting protein kinase 1 (Homo sapiens) (UniProt Q86Z02); experiment: Inhibition of HIPK1 (unknown origin) assessed as remaining activity at 1 uM by Kinome scan method relative to control
[16] = AUC (0 to t) in male Sprague-Dawley rat at 5 mg/kg, iv measured for 24 hrs by LC-MS/MS analysis; type: ADME, organism-based; settings: in vivo
In short: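 Sprague-Dawley rats, single intravenous or oral dose. Parameters (half-life, AUC, bioavailability) reported in a supplementary table.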

[17] = target: Mitogen-activated protein kinase kinase kinase 10 (Homo sapiens) (UniProt Q02779); experiment: Inhibition of MLK2 (unknown origin) assessed as remaining activity at 1 uM by Kinome scan method relative to control
[18] = target: Aurora kinase C (Homo sapiens) (UniProt Q9UQB9); experiment: Inhibition of AURKC (unknown origin) assessed as remaining activity at 1 uM by Kinome scan method relative to control
In short: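 KINOMEscan active-site-dependent competition-binding panel of 468 kinases, compound at 1 μM from a DMSO stock. Result reported as ctrl% = (test signal − positive control signal)/(negative control signal − positive control signal) × 100. The negative control is DMSO (100%) and the positive control is a control compound (0%). Lower ctrl% means tighter binding.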

[19] = target: Serine/threonine-protein kinase TBK1 (Homo sapiens) (UniProt Q9UHD2); experiment: Inhibition of TBK1 (unknown origin) assessed as remaining activity at 1 uM by Kinome scan method relative to control
[20] = target: Cyclin-dependent kinase 9 (Homo sapiens) (UniProt P50750); experiment: Inhibition of CDK9 (unknown origin) assessed as remaining activity at 1 uM by Kinome scan method relative to control
In short: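 Active-site-dependent competition-binding profiling (KINOMEscan) at 1 μM against a 468-kinase panel; compound supplied from a 10 mM DMSO stock. Read-out is ctrl% = (test signal − positive control signal)/(negative control signal − positive control signal) × 100. DMSO is the negative control (100%) and a control compound the positive control (0%). Lower ctrl% means tighter binding.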

[21] = Acute toxicity in wild-type mouse assessed as ratio of liver weight to body weight at 1 mg/kg,ip administrated twice daily for 7 days; type: organism-based; settings: in vivo, 168 h, time 7 day
In short: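 Wild-type mice underwent two-thirds partial hepatectomy with vehicle or 1 mg/kg i.p. twice per day, starting with a dose before surgery. Liver/body weight ratio was followed over postoperative days, n = 5; means ± SD.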

[22] = target: Mitogen-activated protein kinase kinase kinase 2 (Homo sapiens, UniProt Q9Y2U5); experiment: Binding affinity to MAP3K2 (unknown origin) assessed as dissociation constant
[23] = target: Serine/threonine-protein kinase ULK3 (Homo sapiens) (UniProt Q6PHR2); experiment: Inhibition of ULK3 (unknown origin) assessed as remaining activity at 1 uM by Kinome scan method relative to control
[24] = target: Ribosomal protein S6 kinase alpha-6 (Homo sapiens) (UniProt Q9UK32); experiment: Inhibition of C-terminal kinase domain RSK4 (unknown origin) assessed as remaining activity at 1 uM by Kinome scan method relative to control; in short: as §1
[25] = target: MAP kinase-activated protein kinase 5 (Homo sapiens) (UniProt Q8IW41); experiment: Inhibition of MAPKAPK5 (unknown origin) assessed as remaining activity at 1 uM by Kinome scan method relative to control
[26] = target: Tyrosine-protein kinase JAK1 (Homo sapiens, UniProt P23458); experiment: Inhibition of JAK1 JH1 domain (unknown origin) assessed as remaining activity at 1 uM by Kinome scan method relative to control

Chain of Serine/threonine-protein kinase B-raf (Homo sapiens), P15056 [V600E] (P15056 whole entry V600E): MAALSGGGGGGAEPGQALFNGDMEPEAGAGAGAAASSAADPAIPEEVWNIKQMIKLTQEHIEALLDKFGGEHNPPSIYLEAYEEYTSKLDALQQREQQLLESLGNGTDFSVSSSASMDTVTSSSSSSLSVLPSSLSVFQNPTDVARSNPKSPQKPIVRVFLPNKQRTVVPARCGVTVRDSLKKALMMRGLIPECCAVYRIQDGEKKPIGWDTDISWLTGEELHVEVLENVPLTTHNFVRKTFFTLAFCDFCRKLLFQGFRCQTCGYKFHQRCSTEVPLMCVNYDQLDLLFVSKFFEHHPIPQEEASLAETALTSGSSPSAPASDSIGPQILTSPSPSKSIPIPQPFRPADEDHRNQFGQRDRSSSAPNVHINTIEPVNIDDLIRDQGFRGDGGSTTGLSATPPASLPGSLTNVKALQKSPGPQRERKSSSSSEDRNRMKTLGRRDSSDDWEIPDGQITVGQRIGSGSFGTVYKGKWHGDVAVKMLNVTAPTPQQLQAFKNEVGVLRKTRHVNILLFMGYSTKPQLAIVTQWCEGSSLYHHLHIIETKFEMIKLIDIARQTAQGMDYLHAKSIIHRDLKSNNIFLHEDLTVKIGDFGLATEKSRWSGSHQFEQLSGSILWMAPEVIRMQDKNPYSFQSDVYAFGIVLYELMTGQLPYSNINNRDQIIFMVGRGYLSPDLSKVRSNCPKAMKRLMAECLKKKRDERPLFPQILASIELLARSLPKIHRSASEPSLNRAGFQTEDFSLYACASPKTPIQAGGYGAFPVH
Chain of Cyclin-dependent kinase 9 (Homo sapiens) (P50750 whole entry): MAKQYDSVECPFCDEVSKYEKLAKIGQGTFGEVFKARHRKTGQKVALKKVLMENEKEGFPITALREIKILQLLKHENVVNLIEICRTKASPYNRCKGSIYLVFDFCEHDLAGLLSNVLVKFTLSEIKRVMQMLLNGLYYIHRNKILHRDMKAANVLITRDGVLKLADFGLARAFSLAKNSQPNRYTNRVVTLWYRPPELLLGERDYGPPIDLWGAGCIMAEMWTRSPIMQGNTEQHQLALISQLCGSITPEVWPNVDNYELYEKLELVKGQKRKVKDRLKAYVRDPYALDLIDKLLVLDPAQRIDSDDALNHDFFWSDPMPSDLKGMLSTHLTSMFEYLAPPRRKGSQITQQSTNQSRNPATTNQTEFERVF
Chain of 1-phosphatidylinositol 3-phosphate 5-kinase (Homo sapiens) (Q9Y2I7 whole entry): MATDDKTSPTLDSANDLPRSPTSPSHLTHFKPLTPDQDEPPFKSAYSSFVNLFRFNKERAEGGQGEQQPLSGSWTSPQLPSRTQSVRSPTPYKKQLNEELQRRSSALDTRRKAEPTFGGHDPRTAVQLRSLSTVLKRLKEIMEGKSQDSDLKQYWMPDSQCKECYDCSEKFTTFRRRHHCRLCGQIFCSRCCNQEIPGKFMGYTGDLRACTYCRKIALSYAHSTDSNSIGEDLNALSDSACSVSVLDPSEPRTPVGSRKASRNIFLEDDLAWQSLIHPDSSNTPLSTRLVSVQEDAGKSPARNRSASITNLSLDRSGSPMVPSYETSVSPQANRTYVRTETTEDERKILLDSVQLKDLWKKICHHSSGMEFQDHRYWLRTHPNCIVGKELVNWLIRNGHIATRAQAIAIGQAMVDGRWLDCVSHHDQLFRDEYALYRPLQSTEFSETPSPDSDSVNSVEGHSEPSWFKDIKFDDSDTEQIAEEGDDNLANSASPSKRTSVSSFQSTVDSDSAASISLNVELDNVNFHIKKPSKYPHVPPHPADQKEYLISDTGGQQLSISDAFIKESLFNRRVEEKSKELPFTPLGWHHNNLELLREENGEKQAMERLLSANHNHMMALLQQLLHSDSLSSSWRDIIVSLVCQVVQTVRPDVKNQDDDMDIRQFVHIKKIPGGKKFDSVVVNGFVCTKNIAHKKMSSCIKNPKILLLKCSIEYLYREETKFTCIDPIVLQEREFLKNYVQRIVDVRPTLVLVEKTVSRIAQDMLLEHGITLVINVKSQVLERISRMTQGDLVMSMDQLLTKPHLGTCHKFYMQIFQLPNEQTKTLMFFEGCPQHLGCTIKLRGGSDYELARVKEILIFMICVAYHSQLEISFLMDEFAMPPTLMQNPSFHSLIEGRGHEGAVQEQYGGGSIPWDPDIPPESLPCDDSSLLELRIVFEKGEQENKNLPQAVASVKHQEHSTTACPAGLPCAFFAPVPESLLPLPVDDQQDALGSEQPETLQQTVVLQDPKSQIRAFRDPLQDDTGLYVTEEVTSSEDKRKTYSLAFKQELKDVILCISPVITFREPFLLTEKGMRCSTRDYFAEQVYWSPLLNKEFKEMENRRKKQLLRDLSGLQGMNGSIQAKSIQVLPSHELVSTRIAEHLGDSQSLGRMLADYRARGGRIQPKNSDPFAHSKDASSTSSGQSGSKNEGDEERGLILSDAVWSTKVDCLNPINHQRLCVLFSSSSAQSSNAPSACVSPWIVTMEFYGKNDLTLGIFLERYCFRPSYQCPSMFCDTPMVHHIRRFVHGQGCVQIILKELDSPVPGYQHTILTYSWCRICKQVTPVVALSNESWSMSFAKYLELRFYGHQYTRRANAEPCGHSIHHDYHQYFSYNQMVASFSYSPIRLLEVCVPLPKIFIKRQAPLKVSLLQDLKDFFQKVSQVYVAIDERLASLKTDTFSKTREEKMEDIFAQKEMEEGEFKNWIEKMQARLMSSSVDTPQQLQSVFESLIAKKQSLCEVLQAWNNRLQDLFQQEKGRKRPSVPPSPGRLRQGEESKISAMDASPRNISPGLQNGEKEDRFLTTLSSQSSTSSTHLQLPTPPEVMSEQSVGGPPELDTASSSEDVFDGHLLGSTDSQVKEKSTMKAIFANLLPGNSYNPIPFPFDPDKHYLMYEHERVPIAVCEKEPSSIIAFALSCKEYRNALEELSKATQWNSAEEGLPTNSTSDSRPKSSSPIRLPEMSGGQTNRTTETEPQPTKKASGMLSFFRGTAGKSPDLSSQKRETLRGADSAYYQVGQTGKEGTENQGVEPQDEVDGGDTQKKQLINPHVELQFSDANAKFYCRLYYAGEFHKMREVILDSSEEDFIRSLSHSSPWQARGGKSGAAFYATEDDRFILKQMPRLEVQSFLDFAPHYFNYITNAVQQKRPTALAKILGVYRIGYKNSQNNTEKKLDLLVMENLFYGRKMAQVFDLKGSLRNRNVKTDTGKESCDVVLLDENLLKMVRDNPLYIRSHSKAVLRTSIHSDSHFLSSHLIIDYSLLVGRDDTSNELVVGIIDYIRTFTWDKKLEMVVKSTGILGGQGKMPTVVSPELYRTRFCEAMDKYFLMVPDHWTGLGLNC
Chain of Homeodomain-interacting protein kinase 1 (Homo sapiens) (Q86Z02 whole entry, looked up): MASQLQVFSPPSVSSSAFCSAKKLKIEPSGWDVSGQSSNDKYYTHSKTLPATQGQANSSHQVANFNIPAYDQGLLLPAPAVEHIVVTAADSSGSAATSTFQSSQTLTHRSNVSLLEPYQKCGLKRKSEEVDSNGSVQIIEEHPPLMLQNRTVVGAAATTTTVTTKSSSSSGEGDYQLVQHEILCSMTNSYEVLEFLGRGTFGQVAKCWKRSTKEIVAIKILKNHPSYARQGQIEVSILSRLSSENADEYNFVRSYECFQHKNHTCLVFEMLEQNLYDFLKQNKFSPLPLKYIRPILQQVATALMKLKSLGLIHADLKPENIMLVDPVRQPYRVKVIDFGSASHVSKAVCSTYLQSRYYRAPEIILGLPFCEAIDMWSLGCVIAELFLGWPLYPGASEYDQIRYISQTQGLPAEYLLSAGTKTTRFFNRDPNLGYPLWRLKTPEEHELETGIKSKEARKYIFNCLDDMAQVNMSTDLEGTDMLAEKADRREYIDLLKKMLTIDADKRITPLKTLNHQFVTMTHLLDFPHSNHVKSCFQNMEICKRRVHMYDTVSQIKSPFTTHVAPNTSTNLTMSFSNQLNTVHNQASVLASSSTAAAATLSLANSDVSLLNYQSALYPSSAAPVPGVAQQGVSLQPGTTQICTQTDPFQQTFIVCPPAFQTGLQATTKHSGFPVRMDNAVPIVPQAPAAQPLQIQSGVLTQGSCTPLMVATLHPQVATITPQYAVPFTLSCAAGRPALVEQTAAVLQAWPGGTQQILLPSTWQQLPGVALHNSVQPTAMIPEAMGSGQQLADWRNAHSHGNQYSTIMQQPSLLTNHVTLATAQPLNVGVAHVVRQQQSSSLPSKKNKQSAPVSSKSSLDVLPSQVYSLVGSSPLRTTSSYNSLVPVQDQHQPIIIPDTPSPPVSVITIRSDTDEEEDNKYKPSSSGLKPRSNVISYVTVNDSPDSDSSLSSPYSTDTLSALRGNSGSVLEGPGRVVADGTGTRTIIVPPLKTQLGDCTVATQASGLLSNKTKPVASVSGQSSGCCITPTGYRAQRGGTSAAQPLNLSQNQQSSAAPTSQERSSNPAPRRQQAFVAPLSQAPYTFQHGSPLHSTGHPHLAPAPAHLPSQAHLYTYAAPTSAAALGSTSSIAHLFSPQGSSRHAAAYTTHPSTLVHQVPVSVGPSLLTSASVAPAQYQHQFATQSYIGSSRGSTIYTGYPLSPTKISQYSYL
Chain of Serine/threonine-protein kinase Sgk3 (Homo sapiens) (Q96BR1 whole entry): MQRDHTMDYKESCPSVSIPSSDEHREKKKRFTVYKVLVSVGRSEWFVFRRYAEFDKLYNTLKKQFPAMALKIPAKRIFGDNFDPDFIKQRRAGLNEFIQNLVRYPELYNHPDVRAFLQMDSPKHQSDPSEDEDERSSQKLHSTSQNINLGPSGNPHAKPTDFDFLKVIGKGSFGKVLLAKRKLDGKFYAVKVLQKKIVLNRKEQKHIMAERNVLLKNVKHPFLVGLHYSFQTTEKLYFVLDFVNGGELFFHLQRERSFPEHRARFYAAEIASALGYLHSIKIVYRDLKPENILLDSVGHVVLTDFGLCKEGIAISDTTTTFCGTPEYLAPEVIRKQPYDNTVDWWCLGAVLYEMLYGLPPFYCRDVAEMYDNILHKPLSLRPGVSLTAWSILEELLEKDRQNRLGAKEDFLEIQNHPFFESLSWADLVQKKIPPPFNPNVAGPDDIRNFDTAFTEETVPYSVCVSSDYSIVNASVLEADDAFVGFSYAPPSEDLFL

**Q.** What does the source list for `CN1C(=O)c2sccc2N(C)c2nc(Nc3ccc(S(N)(=O)=O)cc3)ncc21`?
**A.** Activity [1]: 100%; Activity [2]: 100%; Activity [3]: 82%; Activity [4]: 64%; Activity [5]: 89%; Kd [6]: 180 nM; Activity [7]: 100%; Activity [8]: 93%; Activity [9]: 94%; Activity [10]: 2.7%; Activity [11]: 11%; Activity [12]: 87%; Activity [13]: 3.4%; Activity [14]: 87%; Activity [15]: 91%; AUC(0-t) at 24 h [16]: 1260 ng·h/mL; Activity [17]: 77%; Activity [18]: 95%; Activity [19]: 90%; Activity [20]: 84%; Activity [21]: Toxic; Kd [22]: 19 nM; Activity [23]: 84%; Activity [24]: 93%; Activity [25]: 91%; Activity [26]: 97%
